The source of these data is ChEMBL document CHEMBL1221284, “Development of 2-pyrrolidinyl-N-methyl pyrimidones as potent and orally bioavailable HIV integrase inhibitors” (Bioorg Med Chem Lett, 2010).

Data set [1] in a line: AUC in rat at 3 mg/kg, po and 3 mg/kg, iv. The data set is classed as ADME, organism-based. The note with it: plasma. In short, it runs like this: (§1)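 The iv dose was given in DMSO/PEG400/H2O (20–40–40%) and the oral dose in 1% methylcellulose. Terminal-phase plasma half-life was taken from the iv administration and AUC from the oral administration.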
Data set [2] can be described thus: Terminal phase half life in rat at 3 mg/kg, po and 3 mg/kg, iv. The note with it: in vivo, read-out: beta t1/2 (converted). The data set is classed as ADME, organism-based. In short, it runs like this: as §1
Data set [3] concerns the target Human immunodeficiency virus type 1 integrase (Human immunodeficiency virus 1, UniProt Q7ZJM1). Nature of the data set: Inhibition of HIV 1 recombinant integrase. In short, it runs like this:
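Recombinant HIV-1 integrase was pre-assembled on immobilized oligonucleotides. Inhibitor was added after assembly and washing. IC50 is the inhibitor concentration that reduces integrase activity by 50%.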

The nature of data set [4]: Plasma clearance in rat at 3 mg/kg, po and 3 mg/kg, iv. The data set is classed as ADME, organism-based. In a few lines:
as §1

In data set [5] the test system is Human immunodeficiency virus 1. Nature of the data set: Antiviral activity against HIV1 3B infected in human MT4 cells assessed as inhibition of viral infections in presence of 50 % normal human serum. Type of data set: functional. The following applies: Human immunodeficiency virus 1, 3B, read-out: CIC95. In short, it runs like this: (§2)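 Spread assay measuring inhibition of HIV-1 IIIb infection spread in MT-4 T-lymphoid cell culture. The medium held 10% fetal bovine serum for line 3 and 50% normal human serum for line 4. The readout is the 95% inhibitory concentration (CIC95).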

Data set [6] has as its system Human immunodeficiency virus 1. Nature of the data set: Antiviral activity against HIV1 3B infected in human MT4 cells assessed as inhibition of viral infections in presence of 10% fetal bovine serum. The data set is classed as functional. The following applies: Human immunodeficiency virus 1, 3B, read-out: CIC95. In a few lines:
as §2

Data set [7] in a line: Oral bioavailability in rat at 3 mg/kg. Type of data set: ADME, organism-based. The following applies: in vivo. In a few lines:
as §1

Data set [8] is described as follows: AUC in dog at 1 mg/kg, iv and 2 mg/kg, po. The following applies: plasma.
Data set [9] can be described thus: Oral bioavailability in dog at 1 mg/kg. Type of data set: ADME, organism-based, Canis lupus familiaris. The note with it: in vivo. In short, it runs like this:
as §1

Data set [10] deals with Human immunodeficiency virus 1. In words: Antiviral activity against HIV1 harboring integrase F121Y mutant relative to wild type.
In data set [11] the test system is Human immunodeficiency virus 1. Nature of the data set: Antiviral activity against HIV1 harboring integrase V151I mutant relative to wild type. Type of data set: functional.
The subject of data set [12] is Human immunodeficiency virus 1. In words: Antiviral activity against HIV1 harboring integrase T66I and M154I double mutant relative to wild type. The data set is classed as functional.
The subject of data set [13] is Human immunodeficiency virus 1. In words: Antiviral activity against HIV1 harboring integrase T66I mutant relative to wild type. The data set is classed as functional.
Data set [14] deals with Human immunodeficiency virus 1. In words: Antiviral activity against HIV1 harboring integrase T66I and S153Y double mutant relative to wild type. Type of data set: functional.
Data set [15] deals with Human immunodeficiency virus 1. Nature of the data set: Antiviral activity against HIV1 harboring integrase T66/L74M and V151L double mutant relative to wild type. The data set is classed as functional.
Data set [16] deals with Human immunodeficiency virus 1. Nature of the data set: Antiviral activity against HIV1 harboring integrase N155S mutant relative to wild type. Type of data set: functional.
Data set [17] is described as follows: Terminal phase half life in dog at 1 mg/kg, iv and 2 mg/kg, po. The note with it: in vivo, read-out: beta t1/2 (converted).
The species named for data set [18] is Homo sapiens. In words: Plasma protein binding in human. The following applies: read-out: PPB (converted).
Data set [19] deals with Human immunodeficiency virus 1. Nature of the data set: Antiviral activity against HIV1 harboring integrase T125K mutant relative to wild type. The data set is classed as functional.
Data set [20] has as its system Human immunodeficiency virus 1. In words: Antiviral activity against HIV1 harboring integrase T125K and […] double mutant relative to wild type. Type of data set: functional.
Data set [21] is described as follows: Metabolic stability in rat liver microsomes assessed as glucuronidation rate after 1 hr in presence of UDPGA. Type of data set: ADME, Microsome. In short, it runs like this:
(§3)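 Rat liver microsomes (1 mg/mL) were incubated with test compound for 1 h. The cofactor was UDPGA for glucuronidation and NADPH for oxidation. Substrate loss was measured by LC/MS/MS and expressed as % of initial remaining.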

Data set [22] can be described thus: Plasma protein binding in rat. Type of data set: ADME, cell-free. The following applies: read-out: PPB (converted).
The nature of data set [23]: Metabolic stability in rat liver microsomes assessed as oxidation rate after 1 hr in presence of NADPH. The data set is classed as ADME, Microsome. In short, it runs like this:
as §3

Structures are written as SMILES.

Sequence of Human immunodeficiency virus type 1 integrase (Q7ZJM1 whole entry): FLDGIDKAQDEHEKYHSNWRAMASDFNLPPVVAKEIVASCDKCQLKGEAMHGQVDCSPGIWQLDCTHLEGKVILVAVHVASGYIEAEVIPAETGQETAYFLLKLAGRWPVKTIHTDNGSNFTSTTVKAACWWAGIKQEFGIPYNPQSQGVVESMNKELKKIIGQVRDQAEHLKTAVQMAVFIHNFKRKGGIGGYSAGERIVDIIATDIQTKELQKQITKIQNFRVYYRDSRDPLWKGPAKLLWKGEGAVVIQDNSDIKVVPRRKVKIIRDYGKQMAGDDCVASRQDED

As to `CC(=O)N1C[C@@H](F)C[C@H]1c1nc(C(=O)NCc2ccc(F)c(C)c2)c(O)c(=O)n1C`, the AUC in [1] came to 0.5 µM·h. In addition, the half-life in data set [2] was 1.4 h. For the same compound, the IC50 in data set [3] was found to be 27 nM. For the same compound, the clearance in data set [4] worked out at 39 mL/min/kg. The results for the IC95 in data set [5] and in data set [6] were 31 nM and 16 nM, respectively. Besides, the bioavailability in [7] was 17%.
As to `CC(=O)N1C[C@@H](F)C[C@H]1c1nc(C(=O)NCc2ccc(C)c(Cl)c2)c(O)c(=O)n1C`, the AUC in data set [8] amounted to 6.4 µM·h; in data set [1] it was 3.7 µM·h. In addition, the figures for the bioavailability in data set [9] and in data set [7] were 80% and 94%, respectively. Further, the half-life in [2] was 3 h; in [17] it was 1.2 h. Further, the “Ratio IC50” value was determined as 1.5 in data set [10]; 1 in data set [11]; 0.8 in [12]; 1 in data set [13]; 0.8 in [14]; 2.5 in data set [15]. The figures for the “Ratio IC50” value in data set [16], in data set [19] and in data set [20] were 8, 1 and 3.5, respectively. Also, the IC50 in data set [3] turned out to be 32 nM. This compound gave a clearance in data set [4] of 29 mL/min/kg. The IC95 in data set [5] came out at 46 nM; in data set [6], 5 nM. The fraction unbound in data set [18] was 0.022.
In the case of `COC(=O)N1C[C@@H](F)C[C@H]1c1nc(C(=O)NCc2ccc(C)c(Cl)c2)c(O)c(=O)n1C`, the AUC in data set [1] is 1.2 µM·h. In [2], the half-life was 7.4 h. The IC50 in data set [3] was found to be 20 nM. Also, the clearance in data set [4] was found to be 9.9 mL/min/kg. Besides, the IC95 in [5] was 63 nM; in data set [6] it was 16 nM. The bioavailability in data set [7] came to 10%.
In turn, `COC(=O)N1C[C@@H](F)C[C@H]1c1nc(C(=O)NCc2ccc(F)c(Cl)c2)c(O)c(=O)n1C` registered an exposure (AUC) in data set [1] of 1.3 µM·h. Also, the half-life in data set [2] is 1.5 h. The IC50 in [3] was 19 nM. For the same compound, in data set [4], the clearance was 21 mL/min/kg. Further, the values for the IC95 in data set [5] and in data set [6] were 31 nM and 16 nM, respectively. The bioavailability in [7] was determined as 25%.
Regarding `Cn1c([C@@H]2C[C@H](F)CN2C2CC2)nc(C(=O)NCc2ccc(F)cc2)c(O)c1=O`, the IC50 in [3] was 20 nM. Also, the IC95 amounted to 250 nM in data set [5] and 63 nM in [6].
Consider `Cn1c([C@@H]2C[C@H](F)CN2Cc2ccon2)nc(C(=O)NCc2ccc(F)cc2)c(O)c1=O`, for which the IC50 in data set [3] is 10 nM. Also, the IC95 in [5] came out at 625 nM; in data set [6], 156 nM.
In data set [1], `CC(=O)N1C[C@@H](F)C[C@H]1c1nc(C(=O)NCc2ccc(F)cc2)c(O)c(=O)n1C` gave an AUC of 1.2 µM·h. Further, the half-life in data set [2] is 0.3 h. Moreover, the remaining at 1 h stood at 43% in data set [21] and 40% in data set [23]. In addition, the fraction unbound in data set [22] was 0.37; in [18], 0.21. Moreover, the “Ratio IC50” value in data set [12] is recorded as 2; in data set [14], 5; in data set [15] it was 10; in data set [16], 15; in [20], 15. The IC50 in data set [3] was 15 nM. The clearance in data set [4] was 64 mL/min/kg. Also, the values for the IC95 in data set [5] and in data set [6] were 17 nM and 14 nM, respectively. Besides, the bioavailability in data set [7] is 31%.
With `COC(=O)N1C[C@@H](F)C[C@H]1c1nc(C(=O)NCc2ccc(F)cc2)c(O)c(=O)n1C`, the area under the curve (AUC) in data set [1] came to 1.2 µM·h. For the same compound, in data set [2], the half-life was 0.6 h. Besides, the IC50 in data set [3] turned out to be 10 nM. Also, the clearance in data set [4] stood at 46 mL/min/kg. For the same compound, the IC95 stood at 63 nM in [5] and 31 nM in data set [6]. Further, the bioavailability in data set [7] is 44%.
`CN(C)C(=O)N1C[C@@H](F)C[C@H]1c1nc(C(=O)NCc2ccc(F)cc2)c(O)c(=O)n1C`: the IC50 in [3] came out at 10 nM. For the same compound, the IC95 in data set [5] and in data set [6] was 125 nM each time.
As to `Cn1c([C@@H]2C[C@H](F)CN2S(C)(=O)=O)nc(C(=O)NCc2ccc(F)cc2)c(O)c1=O`, the IC50 in data set [3] came to 15 nM. The IC95 in data set [5] was 125 nM; in data set [6] it was 31 nM.
On to `CN(C)S(=O)(=O)N1C[C@@H](F)C[C@H]1c1nc(C(=O)NCc2ccc(F)cc2)c(O)c(=O)n1C`, for which, in data set [3], the IC50 is 9 nM. The clearance in data set [4] is 64 mL/min/kg. Also, the IC95 came out at 125 nM in [5] and 31 nM in [6]. The bioavailability in data set [7] came out at 16%.
Compound `Cn1c([C@@H]2C[C@H](F)CN2C(=O)c2cnccn2)nc(C(=O)NCc2ccc(F)cc2)c(O)c1=O` displayed an AUC in data set [1] of 2.3 µM·h. In [2], the half-life is 0.2 h. The IC50 in data set [3] is 10 nM. In data set [4], this compound yielded a clearance of 77 mL/min/kg. The IC95 in data set [5] and in data set [6] was 16 nM each time. Further, the bioavailability in data set [7] worked out at 18%.
The compound `CN(C)C(=O)C(=O)N1C[C@@H](F)C[C@H]1c1nc(C(=O)NCc2ccc(F)cc2)c(O)c(=O)n1C` had an AUC in [1] of 0.2 µM·h. In addition, the half-life in data set [2] is 1.6 h. The IC50 in data set [3] was 21 nM. The same compound returned a clearance in [4] of 138 mL/min/kg. In addition, the IC95 in [5] and in [6] was 16 nM in each case. The bioavailability in data set [7] is 19%.
Regarding `CC(=O)N1C[C@@H](F)C[C@H]1c1nc(C(=O)NCc2ccc(F)c(Cl)c2)c(O)c(=O)n1C`, the figures for the AUC in data set [8] and in [1] were 2.8 µM·h and 0.5 µM·h, respectively. Besides, the bioavailability in [9] is 34%; in [7] it was 20%. Moreover, the half-life in data set [2] is 0.7 h; in data set [17], 7.1 h. For the same compound, the “Ratio IC50” value stood at 4 in data set [10]; 1 in data set [11]; 3 in data set [12]; 2 in data set [13]; 3 in [14]; 31 in data set [15]. In addition, the “Ratio IC50” value in data set [16] is given as 31; in data set [19] it was 1; in data set [20] it was 17. The IC50 in data set [3] was found to be 24 nM. Further, the clearance in data set [4] worked out at 43 mL/min/kg. For the same compound, the results for the IC95 in data set [5] and in data set [6] were 17 nM and 3 nM, respectively.
Regarding `CN1C[C@@H](F)C[C@H]1c1nc(C(=O)NCc2ccc(F)cc2)c(O)c(=O)n1C`, the area under the curve (AUC) in data set [8] amounted to 23.1 µM·h; in data set [1], 4.5 µM·h. The bioavailability in data set [9] was 116%. Also, the IC50 in [3] was 23 nM. The same compound returned a clearance in [4] of 21 mL/min/kg. In addition, the results for the IC95 in data set [5] and in data set [6] were 125 nM and 63 nM, respectively. Moreover, in data set [17], the half-life is 3.7 h.

By AUC is commonly meant concentration integrated over time. The low end stands for low exposure, the high end for high exposure. As usually defined, the IC50 is the concentration at which inhibition is half-maximal.
